Assay results from ChEMBL document CHEMBL1773009, “Red-fluorescent argininamide-type NPY Y1 receptor antagonists as pharmacological tools” (Bioorg Med Chem, 2011).
Active and inactive are the calls of the source. No cut-off for these calls is given here.

What was measured:
[1] = target: T1, Neuropeptide Y receptor type 1 (Homo sapiens) (UniProt P25929); assay: Antagonist activity at Y1R in human HEL cells assessed as inhibition of pNPY induced [Ca2+] mobilisation; format: functional, cell-based
T1 sequence (whole entry): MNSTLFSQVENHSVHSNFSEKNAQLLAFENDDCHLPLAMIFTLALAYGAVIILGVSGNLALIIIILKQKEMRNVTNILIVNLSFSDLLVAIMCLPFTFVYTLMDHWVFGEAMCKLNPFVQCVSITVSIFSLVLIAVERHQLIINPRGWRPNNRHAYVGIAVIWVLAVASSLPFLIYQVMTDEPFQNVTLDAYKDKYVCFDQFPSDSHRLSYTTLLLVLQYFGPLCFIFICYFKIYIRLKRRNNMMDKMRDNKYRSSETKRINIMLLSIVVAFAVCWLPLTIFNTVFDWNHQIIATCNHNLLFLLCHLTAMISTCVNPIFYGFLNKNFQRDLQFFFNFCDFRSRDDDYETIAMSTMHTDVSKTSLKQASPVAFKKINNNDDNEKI

[2] = target: T2, Neuropeptide Y receptor type 1 (Homo sapiens, UniProt P25929); assay: Displacement of [3H]-UR-MK114 from Y1R in human SK-N-MC cells; format: cell-based
T2 sequence (P25929 whole entry): T1 sequence (whole entry)

[3] = Chemical stability in aqueous buffer assessed as compound decomposition after 20 mins at pH 7 by HPCL; format: physicochemical; settings: read-out: Activity
In short: (§1)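 Compound at 50 µM final (from 1 mM DMSO stock) in PBS pH 7.0, 20 °C; aliquots at 20 and 90 min diluted with acetonitrile/H2O/1% TFA, analysed by RP-HPLC (220 nm); release of parent argininamide quantified against a five-point calibration curve (0.3–25 µM).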

[4] = Chemical stability in aqueous buffer assessed as compound decomposition after 90 mins at pH 7 by HPCL; format: physicochemical; settings: read-out: Activity; in short: as §1
[5] = target: Neuropeptide Y receptor type 4 (Homo sapiens, UniProt P50391); assay: Displacement of Cy5-[K4]-hpp from human Y4R expressed in CHO cells by flow cytometry; format: cell-based
Chain of Neuropeptide Y receptor type 4 (P50391 whole entry): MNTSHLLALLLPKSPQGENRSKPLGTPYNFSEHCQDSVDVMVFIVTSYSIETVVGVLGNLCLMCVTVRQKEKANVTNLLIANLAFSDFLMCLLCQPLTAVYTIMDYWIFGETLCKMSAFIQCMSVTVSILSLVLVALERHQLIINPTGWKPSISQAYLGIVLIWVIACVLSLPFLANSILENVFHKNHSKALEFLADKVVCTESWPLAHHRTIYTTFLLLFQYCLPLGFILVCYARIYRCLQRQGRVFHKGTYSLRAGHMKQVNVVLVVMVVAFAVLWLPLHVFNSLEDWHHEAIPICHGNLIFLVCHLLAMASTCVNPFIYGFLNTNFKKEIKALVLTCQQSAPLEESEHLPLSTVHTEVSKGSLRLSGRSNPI
In short: (§2)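 Flow cytometric displacement of labelled peptides: Cy5-[K4]-hPP on CHO-Y4 cells; Dy-635-pNPY or Cy5-pNPY on CHO-Y2 and HEC-1B-Y5 cells. Test ligands only at 1 and 10 µM or at 0.3 and 1 µM; for the red-excitable ligand, its own fluorescence without peptide was subtracted.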

[6] = target: T3, Neuropeptide Y receptor type 2 (Homo sapiens, UniProt P49146); assay: Displacement of Dy-635-pNPY from human Y2R expressed in CHO cells by flow cytometry; format: cell-based; in short: as §2
T3 sequence (P49146 whole entry): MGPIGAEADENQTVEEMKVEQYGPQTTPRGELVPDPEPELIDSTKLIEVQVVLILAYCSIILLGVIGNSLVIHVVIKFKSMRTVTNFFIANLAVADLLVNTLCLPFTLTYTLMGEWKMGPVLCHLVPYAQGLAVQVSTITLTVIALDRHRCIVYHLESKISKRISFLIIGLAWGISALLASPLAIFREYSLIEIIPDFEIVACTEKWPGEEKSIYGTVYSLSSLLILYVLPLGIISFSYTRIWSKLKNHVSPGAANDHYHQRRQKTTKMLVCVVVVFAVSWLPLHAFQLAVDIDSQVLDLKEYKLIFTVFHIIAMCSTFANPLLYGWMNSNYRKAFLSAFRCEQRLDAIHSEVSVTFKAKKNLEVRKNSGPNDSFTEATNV

[7] = target: T1, Neuropeptide Y receptor type 1 (Homo sapiens); assay: Antagonist activity at Y1R in human MCF-7 cells at 50 nM after 12 to 15 mins by fluorescence confocal microscopy; format: functional, cell-based; settings: MCF7
In short: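 MCF-7-Y1 cells (MCF-7 subclone with 2–3-fold higher Y1R expression) pretreated 48 or 72 h with 1 nM 17β-estradiol; live-cell confocal imaging of fluorescent ligand (50–80 nM) after 5–23 min at rt in Leibovitz L15; non-specific binding with excess BIBP 3226 (5 µM or 80–125-fold); autofluorescence control.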

[8] = target: T2, Neuropeptide Y receptor type 1; assay: Binding affinity at Y1R in human MCF-7 cells by flow cytometry; format: cell-based, MCF7
In short: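 MCF-7-Y1 cells given 1 nM 17β-estradiol 3 days beforehand, trypsinised, suspended at 0.5–1 × 10^6 cells/mL in HEPES-buffered saline, 1% DMSO; saturation with fluorescent ligand 1–50 nM (non-specific: 200-fold BIBP 3226) or competition against 10 nM labelled ligand (0.03–3000 nM competitor); 15 min dark, rt; 635 nm excitation, FL-4 readout, 20,000 gated events.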

[9] = Chemical stability of the compound in DMSO at below 0 degC; format: physicochemical
[10] = target: T4, Neuropeptide Y receptor type 5 (Homo sapiens, UniProt Q15761); assay: Displacement of Dy-635-pNPY from human Y5R expressed in HEC-1B cells by flow cytometry
T4 sequence (Q15761 whole entry): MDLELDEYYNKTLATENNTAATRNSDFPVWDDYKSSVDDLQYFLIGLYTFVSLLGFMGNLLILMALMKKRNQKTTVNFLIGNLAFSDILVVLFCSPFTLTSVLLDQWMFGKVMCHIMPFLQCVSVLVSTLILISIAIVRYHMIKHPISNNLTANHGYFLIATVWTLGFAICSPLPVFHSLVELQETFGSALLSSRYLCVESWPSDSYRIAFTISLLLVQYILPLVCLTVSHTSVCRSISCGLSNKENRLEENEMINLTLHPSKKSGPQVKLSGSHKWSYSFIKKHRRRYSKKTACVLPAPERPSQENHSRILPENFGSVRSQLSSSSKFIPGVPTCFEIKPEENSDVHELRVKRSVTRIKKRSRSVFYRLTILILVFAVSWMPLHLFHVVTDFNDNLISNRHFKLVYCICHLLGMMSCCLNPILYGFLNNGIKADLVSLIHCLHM

[11] = target: T2, Neuropeptide Y receptor type 1; assay: Displacement of [3H]-UR-MK114 from Y1R in human SK-N-MC cells by radioligand competition binding

Kb [1]: 0.7 nM
Ki [2]: 26 nM
degraded at 20 min [3]: 0%
degraded at 1.5 h [4]: 0%
IC50 [5]: > 1000 nM
Ki [5]: > 500 nM
IC50 [6]: > 1000 nM
Ki [6]: > 500 nM
Activity [7]: Active
Kd [8]: 5 nM
Stability [9]: 12 months
IC50 [10]: > 1000 nM
Ki [10]: > 400 nM
Ki [11]: 26 nM
SMILES: CN(C)c1ccc(/C=C/C=C/c2sc3ccccc3[n+]2CCCC(=O)NCCCCNC(=O)/N=C(/N)NCCC[C@@H](NC(=O)C(c2ccccc2)c2ccccc2)C(=O)NCc2ccc(O)cc2)cc1.O=C([O-])C(F)(F)F
